In ChEMBL document CHEMBL4014326, “Discovery of an Orally Bioavailable Benzimidazole Diacylglycerol Acyltransferase 1 (DGAT1) Inhibitor That Suppresses Body Weight Gain in Diet-Induced Obese Dogs and Postprandial Triglycerides in Humans” (J Med Chem, 2017):

Experiments:
[1] = target: T1, Diacylglycerol O-acyltransferase 1 (Homo sapiens, UniProt O75907); test: Inhibition of recombinant human His6-tagged DGAT1 expressed in Sf9 insect cell membranes assessed as inhibition of triglyceride formation using diolein/oleyl-CoA as substrate after 30 mins by LC/MS/MS analysis
T1 sequence (O75907 whole entry): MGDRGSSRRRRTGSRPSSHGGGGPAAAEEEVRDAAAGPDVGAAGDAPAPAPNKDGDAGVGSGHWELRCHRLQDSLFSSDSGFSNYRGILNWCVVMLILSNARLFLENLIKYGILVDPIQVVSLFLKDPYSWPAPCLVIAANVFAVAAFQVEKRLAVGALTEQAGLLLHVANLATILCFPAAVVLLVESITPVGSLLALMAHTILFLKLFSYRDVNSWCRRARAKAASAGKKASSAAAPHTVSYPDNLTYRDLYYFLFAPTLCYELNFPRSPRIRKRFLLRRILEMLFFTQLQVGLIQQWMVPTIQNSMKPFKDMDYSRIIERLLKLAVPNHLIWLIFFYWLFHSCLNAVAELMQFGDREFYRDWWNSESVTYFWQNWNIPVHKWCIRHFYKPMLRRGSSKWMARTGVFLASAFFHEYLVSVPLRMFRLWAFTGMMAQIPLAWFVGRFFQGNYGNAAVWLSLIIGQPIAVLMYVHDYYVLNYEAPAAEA

[2] = Permeability across apical to basolateral side in human Caco2 cells; assay type: ADME, cell-based; conditions: Caco-2, read-out: permeability
Outline: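 Caco-2 monolayer permeability was measured in the A-B and B-A directions, and the efflux ratio was taken as B-A/A-B.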

Salmonella typhimurium = test: Genotoxicity in histidine depleted Salmonella typhimurium TA100 assessed as increase in reverting mutations up to 1000 ug in presence of S9 metabolic activation by Ames test; assay type: toxicity; conditions: salmonella enterica subsp. enterica serovar typhimurium
[3] = Half life in Sprague-Dawley rat at 1 mg/kg, iv by LC/MS/MS analysis; assay type: ADME, organism-based; conditions: in vivo
Outline: (§1)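 Male Sprague-Dawley rats, 200-300 g, dosed iv (n = 2) or po (n = 3) as solutions in NMP/PG or PEG400/ETPGS vehicles. Blood was taken from a jugular vein catheter at 0.083 (iv only), 0.25, 0.5, 1, 2, 4, 6 and 8 h into EDTA tubes, and plasma was analysed by LC-MS/MS. Values are means ± SD.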

[4] = AUC (0 to 8 hrs) in Sprague-Dawley rat at 1mg/kg, iv by LC/MS/MS analysis; assay type: ADME, organism-based; set-up: time < 8 hr, dose 1 mg/kg, route intravenous; conditions: in vivo; outline: as §1
[5] = Oral bioavailability in Sprague-Dawley rat at 3 mg/kg by LC/MS/MS analysis; assay type: ADME, organism-based; conditions: in vivo; outline: as §1
[6] = Drug metabolism in human hepatocytes assessed as [3H]-(2S,3S,4S,5R,6S)-3,4,5-trihydroxy-6-(3-(4-(6-(5-(4-methoxyphenyl)-1,3,4-oxadiazol-2-yl)-1H-benzo[d]imidazol-2-yl)-3,5-dimethylphenyl)-2,2-dimethylpropanoyloxy)tetrahydro-2H-pyran-2-carboxylic acid formation at 12.5 uM after 18 hrs; assay type: ADME, cell-based, Hepatocyte
Outline: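 [3H]-labelled compound (12.5 µM) was incubated for 18 h with rat, dog, monkey or human hepatocytes, and metabolites were profiled.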

COc1ccc(-c2nnc(-c3ccc4nc(-c5c(C)cc(CC(C)(C)C(=O)O)cc5C)[nH]c4c3)o2)cc1
IC50 [1]: 17 nM | Papp A→B [2]: 4.2 ×10⁻⁶ cm/s | Activity (Salmonella typhimurium): Non-Toxic | half-life [3]: 1.9 h | AUC(0-t) at 8 h [4]: 3.86 µM·h | bioavailability [5]: 90% | Drug metabolism [6]: Metabolite_Detected
